# Test results taken from ChEMBL document CHEMBL1142436, “Design and synthesis of 4-substituted indolo[3,2-e][1,2,3]triazolo[1,5-a]pyrimidine derivatives with antitumor activity” (2008).
# Experiments:
# Type in all cases: functional
# HL-60 = assay: Growth inhibition of human HL60 cells after 48 hrs; settings: HL-60, 48 h
# In short: (§1)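 NCI ~60-line screen. Cells were grown in RPMI 1640 with 5% FBS and 2 mM L-glutamine and plated at 5000–40000 cells/well. After a 24 h preincubation, five drug concentrations from DMSO stocks were added for 48 h at 37 °C. Cells were TCA-fixed, stained with SRB and read at 515 nm. GI50 was taken from time-zero and control absorbances and reported as pGI50.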
# OVCAR-3 = assay: Growth inhibition of human OVCAR-3 cells after 48 hrs; settings: OVCAR-3, 48 h; in short: as §1
# SW-620 = assay: Growth inhibition of human SW620 cells after 48 hrs; settings: SW-620, 48 h
# In short: (§2)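 NCI 60-line screen: cells in RPMI 1640 with 5% FBS and 2 mM L-glutamine, plated at 5000–40000 cells/well, grown 24 h (37 °C, 5% CO₂), then exposed to five 10-fold or ½-log dilutions (DMSO stock) for 48 h. Fixed with TCA (final 10% for adherent cells, 16% for suspension cells), then SRB stained with absorbance at 515 nm. GI50 from percentage growth relative to time-zero and control wells.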
# Malme-3M = assay: Growth inhibition of human MALME3M cells after 48 hrs; in short: as §1
# HCC 2998 = assay: Growth inhibition of human HCC2998 cells after 48 hrs; settings: HCC 2998, 48 h; in short: as §1
# DU-145 = assay: Growth inhibition of human DU145 cells after 48 hrs; settings: DU-145, 48 h; in short: as §1
# SNB-75 = assay: Growth inhibition of human SNB75 cells after 48 hrs; settings: SNB-75, 48 h; in short: as §2
# CAKI-1 = assay: Growth inhibition of human CAKI1 cells after 48 hrs; settings: CAKI-1, 48 h; in short: as §1
# LOX IMVI = assay: Growth inhibition of human LOXIMVI cells after 48 hrs; in short: as §1
# K562 = assay: Growth inhibition of human K562 cells after 48 hrs; settings: K562, 48 h; in short: as §1
# SK-OV-3 = assay: Growth inhibition of human SKOV3 cells after 48 hrs; settings: SK-OV-3, 48 h; in short: as §2
# MCF7 = assay: Growth inhibition of human MCF7 cells after 48 hrs; settings: MCF7, 48 h; in short: as §1
# M14 = assay: Growth inhibition of human M14 cells after 48 hrs; settings: M14, 48 h; in short: as §1
# T47D = assay: Growth inhibition of human T47D cells after 48 hrs; in short: as §2
# OVCAR-5 = assay: Growth inhibition of human OVCAR5 cells after 48 hrs; settings: OVCAR-5, 48 h; in short: as §1
# HCT-15 = assay: Growth inhibition of human HCT15 cells after 48 hrs; settings: HCT-15, 48 h; in short: as §1
# A498 = assay: Growth inhibition of human A498 cells after 48 hrs; settings: A498, 48 h; in short: as §1
# U-251 = assay: Growth inhibition of human U251 cells after 48 hrs; settings: U-251, 48 h; in short: as §2
# OVCAR-4 = assay: Growth inhibition of human OVCAR4 cells after 48 hrs; settings: OVCAR-4, 48 h; in short: as §1
# NCI-H23 = assay: Growth inhibition of human NCI-H23 cells after 48 hrs; in short: as §1
# MDA-MB-231 = assay: Growth inhibition of human MDA-MB-231 cells after 48 hrs; settings: MDA-MB-231, 48 h; in short: as §1
# SR = assay: Growth inhibition of human SR cells after 48 hrs; in short: as §2
# [1] = read-out: Log LC50 (the source's name) (converted)
structure (smiles),measurement,setting,value
Cn1c2ccccc2c2c(=O)n(CCCC(=O)NCCc3c[nH]cn3)c3c(-c4ccccc4)nnn3c21,GI50,HL-60,11.7 µM
same,LC50,HL-60,> 50.1 µM
same,TGI,HL-60; read-out: pTGI (converted),28.2 µM
same,GI50,OVCAR-3,8.32 µM
same,LC50,OVCAR-3,31.6 µM
same,TGI,OVCAR-3; read-out: pTGI (converted),16.2 µM
same,GI50,SW-620,12.9 µM
same,"LC50 (lethal concentration, 50% cell kill)",SW-620,> 50.1 µM
same,TGI,SW-620; read-out: pTGI (converted),30.2 µM
same,GI50,Malme-3M,7.59 µM
same,LC50,Malme-3M,37.2 µM
same,TGI,Malme-3M; read-out: pTGI (converted),16.6 µM
same,GI50,HCC 2998,9.55 µM
same,LC50,HCC 2998,40.7 µM
same,TGI,HCC 2998; read-out: pTGI (converted),20 µM
same,GI50,DU-145,6.92 µM
same,LC50,DU-145,27.5 µM
same,TGI,DU-145; read-out: pTGI (converted),13.8 µM
same,GI50,SNB-75,10.5 µM
same,LC50,SNB-75,33.1 µM
same,TGI,SNB-75; read-out: pTGI (converted),18.6 µM
same,GI50,CAKI-1,12 µM
same,LC50 (concentration killing 50% of cells),CAKI-1,> 50.1 µM
same,TGI,CAKI-1; read-out: pTGI (converted),33.1 µM
same,GI50,LOX IMVI,11.2 µM
same,"LC50 (lethal concentration, 50% cell kill)",LOX IMVI,46.8 µM
same,TGI,LOX IMVI; read-out: pTGI (converted),22.9 µM
same,GI50,K562,8.91 µM
same,LC50,K562,> 50.1 µM
same,TGI,K562; read-out: pTGI (converted),26.9 µM
same,GI50,SK-OV-3,10.2 µM
same,LC50,SK-OV-3,33.9 µM
same,TGI,SK-OV-3; read-out: pTGI (converted),18.6 µM
same,GI50,MCF7,12.9 µM
same,LC50,MCF7,> 50.1 µM
same,TGI,MCF7; read-out: pTGI (converted),30.2 µM
same,GI50,M14,12 µM
same,LC50,M14,49 µM
same,TGI,M14; read-out: pTGI (converted),24.5 µM
same,GI50,T47D,10.5 µM
same,CC50,T47D; [1],> 50.1 µM
same,TGI,T47D; read-out: pTGI (converted),25.1 µM
same,GI50,OVCAR-5,11 µM
same,LC50 (concentration killing 50% of cells),OVCAR-5,38 µM
same,TGI,OVCAR-5; read-out: pTGI (converted),20.4 µM
same,GI50,HCT-15,14.5 µM
same,LC50,HCT-15,> 50.1 µM
same,TGI,HCT-15; read-out: pTGI,43.7 µM
same,GI50,A498,7.59 µM
same,CC50,A498; [1],30.9 µM
same,TGI,A498; read-out: pTGI (converted),15.1 µM
same,GI50,U-251,9.55 µM
same,LC50,U-251,36.3 µM
same,TGI,U-251; read-out: pTGI (converted),18.6 µM
same,GI50,OVCAR-4,10.2 µM
same,LC50,OVCAR-4,41.7 µM
same,TGI,OVCAR-4; read-out: pTGI (converted),20.4 µM
same,TGI,"NCI-H23; Homo sapiens, NCI-H23, 48 h, read-out: pTGI (converted)",46.8 µM
same,CC50,NCI-H23; [1],13.2 µM
same,GI50,MDA-MB-231,9.33 µM
same,LC50 (concentration killing 50% of cells),MDA-MB-231,37.2 µM
same,TGI,MDA-MB-231; read-out: pTGI (converted),18.6 µM
same,GI50,SR,4.07 µM
same,LC50,SR,> 50.1 µM
same,TGI,SR; read-out: pTGI (converted),> 50.1 µM
